Bioassay records deposited in PubChem BioAssay by The Scripps Research Institute Molecular Screening Center.
Shown are actives, neighbours in structure and some others; about 2.5% of the full set was active somewhere.
HTRA1 inhibitor = HTRA1 serine protease inhibitors, primary screen, biochemical, fluorescence polarization, HTS. inhibition, % at 5.96 µM. AID 504803, 2011. Q92743. actives 0.5% (n = 340,000). recombinant HTRA1, FP-rhodamine activity-based probe; in the data active = inhibition above about 36%
SIAE primary = human SIAE inhibitors, primary screen, biochemical, fluorescence polarization, FP-Rh probe, 1536-well HTS | Sialate O-acetylesterase (Homo sapiens), Q9HAT2 | SIAE FP-Rh probe binding | inhibition, % at 9.66 µM | actives 0.69% (n = 370,000) | AID 1053197, 2014;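 active = inhibition above a cutoff: mean of compounds within the control limits plus 3 SD of those, cut at about 17% in these data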
PRMT1 inh = PRMT1 methyltransferase inhibitors, primary screen, biochemical, fluorescence polarization. recombinant PRMT1, activity-based probe fluorescence polarization. AID 652257, 2013. actives 1.3% (n = 370,000). inhibition, % at 2.79 µM;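 active = inhibition above about 21% made by adding two undisclosed values, limit read from the data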
Target sequence (Q99873 whole entry, looked up): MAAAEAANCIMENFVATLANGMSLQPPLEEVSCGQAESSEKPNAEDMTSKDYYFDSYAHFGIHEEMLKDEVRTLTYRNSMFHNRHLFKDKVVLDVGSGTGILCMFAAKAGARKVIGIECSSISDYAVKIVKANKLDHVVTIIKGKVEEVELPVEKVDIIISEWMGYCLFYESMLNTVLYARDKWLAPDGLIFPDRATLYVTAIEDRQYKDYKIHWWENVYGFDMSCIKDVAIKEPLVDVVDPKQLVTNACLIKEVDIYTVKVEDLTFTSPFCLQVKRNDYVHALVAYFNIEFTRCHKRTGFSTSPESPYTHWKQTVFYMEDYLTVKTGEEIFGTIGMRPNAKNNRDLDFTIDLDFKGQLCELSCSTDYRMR
mABHD4 FP = ABHD4 inhibitors, primary screen, biochemical, fluorescence polarization, mouse; purified mABHD4, FP-Rh probe fluorescence polarization; (Lyso)-N-acylphosphatidylethanolamine lipase (Mus musculus), Q8VD66; actives 0.54% (n = 370,000); inhibition, % at 8.92 µM;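 active = inhibition exceeding the mean over every tested compound plus 3 SD, cut at about 30% in these data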
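assay system = mABHD4 protein | compound dosing = single nominal dose of 8.92 µM, 0.89% DMSO final | read-out basis = percent inhibition of probe binding, normalized to plate controls | schedule = Enzyme–compound pre-incubation 45 min, then probe 60 min, both 25 °C | detection = fluorescence polarization, excitation 525 nm, emission 598 nm, BODIPY TMR filters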
TCR CD3 inh = inhibitors of human TCR-CD3 interaction, primary screen, biochemical, fluorescence, TAMRA-labeled TCR probe. T-cell receptor (TCR). inhibition, % at 9.4 µM. actives 0.37% (n = 360,000); in the data active = inhibition above about 19%;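 note: recombinant mutant TCR 2C K166C tagged with TAMRA read by polarization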
SIAE inh conf = human SIAE inhibitors, retest, confirmation, biochemical, fluorescence polarization, FP-Rh probe, triplicate; inhibition, % at 9.66 µM; SIAE FP-Rh activity-based probe; shares compounds with SIAE primary; actives 13% (n = 2,300);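 active = mean inhibition of the replicates above the hit cutoff set in the primary screen, cut at about 17% in these data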;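 note: inhibitors lower polarization as more probe stays unbound to SIAE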
Of the large screens only hits and unclear results are named; the others gave an inactive call (follow-up assays come after a bar, where shown).

CN1c2ccc(C#CC3CC3)cc2[C@@H]2[C@@H](CCN2C(=O)C2CCOCC2)[C@H]1CO	none (no result: HTRA1 inhibitor, TCR CD3 inh)
O=C(CCCN1C(=O)/C(=C/c2cccs2)SC1=S)NNC(=O)c1ccncc1	none
CCCCN(C(=O)C1=COCCO1)c1c(N)n(CCC)c(=O)[nH]c1=O	SIAE primary 20 | SIAE inh conf inactive
COc1cc(/C=C/C(=O)O)cc(S(=O)(=O)N2CCc3ccccc32)c1OC	SIAE primary 18.5 | SIAE inh conf inactive
Cc1cc2cc(CNC(=O)Cc3ccc([N+](=O)[O-])cc3)ccc2n1C	none
CC(C)C[C@H]1COc2cccc(F)c2S(=O)(=O)N1Cc1cn(Cc2ccco2)nn1	none (no result: HTRA1 inhibitor, TCR CD3 inh)
COc1ccc2c(c1)CCc1sc(NC(=O)c3ccco3)nc1-2	none (no result: SIAE primary, PRMT1 inh, mABHD4 FP, TCR CD3 inh)
Cc1ccccc1/C=N/Nc1nc2ccccc2[nH]1	none
CC(C)(C)c1cc[n+](-c2[nH]c(=O)sc2/C=N/N=C(\[O-])c2cccnc2)cc1	none
CCNc1nc(NCC)nc(N/N=C/c2ccc(O)c(O)c2)n1	SIAE primary 17.8 | SIAE inh conf inactive
CC(=O)OC(C(=O)NC1CCCCC1)c1ccccc1F (centres undefined)	SIAE primary 18 | SIAE inh conf inactive
O=C(CSc1nnc(-c2cccc(F)c2)o1)NC1CCCC1	SIAE primary 19.9 | SIAE inh conf inactive
CC(C)CCn1c(COc2ccccc2)n[nH]c1=S	SIAE primary 20.0 | SIAE inh conf inactive
c1ccc(C2CCC3(CC2)CCC3NCc2cccs2)cc1 (centres undefined)	none (no result: HTRA1 inhibitor, TCR CD3 inh)
O=C(NC1CCCc2c1cnn2-c1ccc(F)cc1F)c1cccs1 (centres undefined)	none (no result: HTRA1 inhibitor, TCR CD3 inh)
c1ccc(-c2ccc3c(c2)NCCN3)cc1	SIAE primary 17.4 | SIAE inh conf inactive
COc1ccc(CN(CCN2CCOCC2)C(=O)c2cc(Cl)ccc2F)cc1OC	none (no result: HTRA1 inhibitor, TCR CD3 inh)
COc1cccc(CNC(=O)c2cccc(NC(=O)C3=C(C)OCCS3)c2)c1	SIAE primary 21 | SIAE inh conf inactive
Cc1ccc(CN2C(=O)C(CC(C)C)Nc3ncnc(N4CCN(c5ccccn5)CC4)c32)cc1 (centres undefined)	none
CCCC1CCC2(CC1)CCC2OC(=S)NCc1cccc(OC)c1 (centres undefined)	none (no result: HTRA1 inhibitor, TCR CD3 inh)
CC(C)c1nc(N(C)S(C)(=O)=O)nc(-c2ccc(F)cc2)c1/C=C/[C@H](O)C[C@@H](O)CC(=O)O	none (no result: HTRA1 inhibitor, TCR CD3 inh)
Cc1c(NC(=O)C2CCCN(S(=O)(=O)c3ccc(F)cc3)C2)c(=O)n(-c2ccccc2)n1C (centres undefined)	none (no result: HTRA1 inhibitor, TCR CD3 inh)
COc1ccc(NCC(=O)N/N=C(\C)c2cc3ccccc3o2)cc1	SIAE primary 18 | SIAE inh conf inactive
COC(=O)CCCNC(=O)CCc1nnc(-c2ccc(-c3ccccc3)cc2)o1	SIAE primary 18 | SIAE inh conf inactive
NC(=O)c1cc(S(=O)(=O)N2CCCC2)ccc1OCCOc1ccccc1F	SIAE primary 21.3 | SIAE inh conf inactive
O=C(/C=C/c1ccc(Br)cc1)c1ccc(NC2=NCCCS2)cc1	SIAE primary 39.8 | SIAE inh conf inactive
CC1CCCCC1N(C(=O)c1cc(C2CC2)on1)C1CCCCCC1 (centres undefined)	none (no result: HTRA1 inhibitor, TCR CD3 inh)
Nc1c(-c2ccccc2Cl)cnn1-c1cccc([N+](=O)[O-])c1	SIAE primary 75 | SIAE inh conf inactive
COc1ccc(NC(=O)n2ncc3c(C)cccc32)cc1OC	SIAE primary 17.4 | SIAE inh conf inactive
COc1ccc(C(=O)Nc2ccc(Nc3ccccc3)cc2)cc1[N+](=O)[O-]	SIAE primary 19 | SIAE inh conf inactive
CN(C(=O)c1ccc(OC2CCN(C(=O)c3cccnc3)CC2)cc1)C1CCCCC1	SIAE primary 24.5 | SIAE inh conf inactive
Cc1nc2cc(NS(=O)(=O)c3cccc4cccnc34)ccc2s1	none
COC(=O)[C@H](C(C)C)N(CCCc1cn(CC2CCCCC2)nn1)S(=O)(=O)c1ccccc1Br	none (no result: HTRA1 inhibitor, TCR CD3 inh)
CCOc1cc(/C=N/NC(=O)c2cccc([N+](=O)[O-])c2)ccc1OS(=O)(=O)c1ccccc1	SIAE primary 22 | SIAE inh conf inactive
